Test results: ChEMBL document CHEMBL1139574, “Synthesis and biological evaluation of novel bisphosphonates with dual activities on bone in vitro” (2005)

Legend:
Type in all cases: functional
[1] = Inhibitory ratio of osteoclast precursor cells at concentration of 10e-7 M by staining with tartrate-resistant acid […]
Summary of the method: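 Osteoclast precursor cells plated at 5 × 10⁴ cells/well and cultured 8 days with or without bisphosphonate at 10^-7 M. Cells then TRAP-stained, and positive cells with three or more nuclei counted. Inhibitory ratio (%) = (control count − treated count)/control count × 100. Mean ± SE, n = 5.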

[2] = species: Rattus norvegicus; assay: Proliferative activity on the of rat calvaria osteoblasts at concentration of 10e-5 M
Summary of the method: (§1)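 SD rat calvarial osteoblasts plated at 2 × 10⁴ cells/well and exposed to a range of bisphosphonate concentrations for 72 h. Proliferation read by MTT, absorbance at 492 nm. Proliferative ratio (%) = (treated − control)/control × 100. Mean ± SE, n = 3.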

[3] = species: Rattus norvegicus; assay: Proliferative activity on the of rat calvaria osteoblasts at concentration of 10e-6 M; summary of the method: as §1
[4] = species: Rattus norvegicus; assay: Proliferative activity on the of rat calvaria osteoblasts at concentration of 10e-8 M; summary of the method: as §1
[5] = species: Rattus norvegicus; assay: Proliferative activity on the of rat calvaria osteoblasts at concentration of 10e-7 M; summary of the method: as §1
[6] = biological target: T1, Alkaline phosphatase, tissue-nonspecific isozyme (Rattus norvegicus) (UniProt P08289); assay: Inhibitory activity of Alkaline phosphatase was determined at concentration of 10e-9 M using p-nitrophenylphosphate as the substrate
T1 sequence (whole entry): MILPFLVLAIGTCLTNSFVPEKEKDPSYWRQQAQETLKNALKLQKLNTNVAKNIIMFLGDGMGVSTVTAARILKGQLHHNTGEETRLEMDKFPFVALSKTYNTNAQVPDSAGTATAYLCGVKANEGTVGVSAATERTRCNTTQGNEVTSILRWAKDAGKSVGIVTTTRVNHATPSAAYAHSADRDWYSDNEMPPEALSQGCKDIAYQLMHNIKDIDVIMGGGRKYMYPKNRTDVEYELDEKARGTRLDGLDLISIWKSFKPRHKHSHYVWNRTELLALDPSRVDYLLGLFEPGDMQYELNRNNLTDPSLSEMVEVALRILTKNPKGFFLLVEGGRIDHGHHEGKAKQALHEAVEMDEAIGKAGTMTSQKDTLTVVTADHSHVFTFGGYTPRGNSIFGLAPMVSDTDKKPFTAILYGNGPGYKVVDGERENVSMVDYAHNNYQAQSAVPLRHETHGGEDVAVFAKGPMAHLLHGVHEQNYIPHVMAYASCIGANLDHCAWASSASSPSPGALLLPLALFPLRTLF
Summary of the method: (§2)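 Primary osteoblast-enriched cells from newborn Sprague-Dawley rat calvaria, cultured in DMEM at 37 °C under 5% CO2. Seeded at 5 × 10³ cells/well and exposed to test agent for 72 h. Alkaline phosphatase activity measured with p-nitrophenylphosphate substrate. Values normalized to viable cell number from the MTT assay. Mean ± SE, n = 5.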

[7] = biological target: T1, Alkaline phosphatase, tissue-nonspecific isozyme (Rattus norvegicus); assay: Inhibitory activity of Alkaline phosphatase was determined at concentration of 10e-6 M using p-nitrophenylphosphate as the substrate; summary of the method: as §2
[8] = Inhibitory activity of bone gamma-carboxyglutamate (gla) protein (osteocalcin) was determined at concentration of 10e-6 M in cell lysates
Summary of the method: (§3)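 Newborn Sprague-Dawley rat calvarial osteoblast-enriched cultures seeded at 5 × 10³ cells/well and treated for 72 h. Osteocalcin measured in cell lysates by radioimmunoassay. Normalized to viable cell number from MTT. Mean ± SE, n = 5.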

[9] = biological target: T1, Alkaline phosphatase, tissue-nonspecific isozyme (Rattus norvegicus); assay: Inhibitory activity of Alkaline phosphatase was determined at concentration of 10e-8 M using p-nitrophenylphosphate as the substrate; summary of the method: as §2
[10] = biological target: T1, Alkaline phosphatase, tissue-nonspecific isozyme (Rattus norvegicus); assay: Inhibitory activity of Alkaline phosphatase was determined at concentration of 10e-7 M using p-nitrophenylphosphate as the substrate; summary of the method: as §2
[11] = Inhibitory activity of bone gamma-carboxyglutamate (gla) protein (osteocalcin) was determined at concentration of 10e-7 M in cell lysates; summary of the method: as §3
[12] = Inhibitory activity of bone gamma-carboxyglutamate (gla) protein (osteocalcin) was determined at concentration of 10e-8 M in cell lysates; summary of the method: as §3
[13] = Inhibitory activity of bone gamma-carboxyglutamate (gla) protein (osteocalcin) was determined at concentration of 10e-9 M in cell lysates; summary of the method: as §3

Row | SMILES | inhibition at 0.1 µM [1] [%] | Proliferation [2] [%] | Proliferation [3] [%] | Proliferation [4] [%] | Proliferation [5] [%] | other results
1 | Cc1ccc(C(=O)NCCC(O)(P(=O)(O)O)P(=O)(O)O)cc1 | 30.4 | – | – | – | – | –
2 | COc1cc([N+](=O)[O-])cc(C(=O)NCCC(O)(P(=O)([O-])O)P(=O)([O-])O)c1OC.[Na+].[Na+] | 64.4 | 17.7 | -1.5 | -0.8 | 21.4 | –
3 | O=C(NCCCCCC(O)(P(=O)(O)O)P(=O)(O)O)c1cccc(Cl)c1 | 15.9 | – | – | – | – | –
4 | Cc1ccccc1C(=O)NCCCC(O)(P(=O)(O)O)P(=O)(O)O | 30.3 | – | – | – | – | –
5 | O=C(NCCC(O)(P(=O)([O-])O)P(=O)([O-])O)c1ccc2c(c1)OCO2.[Na+].[Na+] | 60.2 | 9.3 | -8.3 | -0.2 | -7.3 | –
6 | COc1cccc(C(=O)NCCC(O)(P(=O)([O-])O)P(=O)([O-])O)c1OC.[Na+].[Na+] | 68.1 | 35.2 | 47.4 | 26.6 | 74.4 | Activity [6]: 0.56; Activity [7]: 3.6; Activity [8]: 11.7; Activity [9]: 0.75; Activity [10]: 2.15; Activity [11]: 8.63; Activity [12]: 4.73; Activity [13]: 4.07
7 | O=C(NCCCC(O)(P(=O)(O)O)P(=O)(O)O)c1ccccc1 | 35.6 | – | – | – | – | –
8 | COc1cccc(C(=O)NCCCC(O)(P(=O)([O-])O)P(=O)([O-])O)c1.[Na+].[Na+] | 34.2 | 0.7 | -5.5 | 3.7 | -12.4 | –
9 | O=C(NCCC(O)(P(=O)(O)O)P(=O)(O)O)c1ccccc1 | 9.5 | – | – | – | – | –
10 | COc1cccc(C(=O)NCCC(O)(P(=O)([O-])O)P(=O)([O-])O)c1.[Na+].[Na+] | 26.9 | 8.9 | 7.1 | 0.6 | -5.5 | –
11 | Cc1ccccc1C(=O)NCCCCCC(O)(P(=O)(O)O)P(=O)(O)O | 9.4 | – | – | – | – | –
12 | COc1ccc(C(=O)NCCCCCC(O)(P(=O)(O)O)P(=O)(O)O)cc1 | 39 | – | – | – | – | –
